# Mdm2 ligase inh = Mdm2 E3 ligase (human) inhibition; Q00987; cell-based MDM2 ubiquitination luciferase reporter, 2 h; 0 = plate control, 100 = twice control, blank-subtracted; signal enhancement, % at 5 µM; actives 0.11% (n = 210,000); AID 1230;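 active means signal enhancement of 30% or more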;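 further: luminescence tracks abundance of the self-degrading MDM2-luciferase fusion protein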
#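 Assay system: stable mammalian line carrying autodegrading MDM2–luciferase fusion reporter; Input: 2000 cells in each well; Compound dosing: single-point 5 µM; Schedule: 2 h compound exposure at 37 °C; Signal: SteadyLite luciferase luminescence after 15 min room-temperature reagent incubation; Evaluation: % luminescence enhancement versus blank-corrected plate control mean; Benchmarks: plate controls and plate blanks.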
# S1P4 antagonist = blocks the human S1P4 receptor. O95977. S1P4-expressing cells, antagonist mode, reporter read-out. inhibition, % at 4.98 µM. actives 0.26% (n = 220,000). AID 1510; in the data active means inhibition above about 29%;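 further: 0% = wells stimulated with agonist and 100% = vehicle wells without agonist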
# S1P4 ag = human S1P4 receptor agonism | S1P4-expressing cell line, agonist reporter assay | activation, % at 4.98 µM | O95977 | actives 0.35% (n = 220,000); in the data active means activation above about 11%;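 further: 0% = DMSO vehicle and 100% = reference agonist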
# Lmaj promast = reduces viability of Leishmania major promastigotes. actives 9% (n = 200,000). inhibition, % at 10 µM. AID 1063. resazurin fluorescence viability; in the data active means inhibition above about 50%;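 further: promastigotes grown with compound for 44 hours at 28 °C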
# S1P3 antag = S1P3 (human) receptor antagonism. CHO S1P3 NFAT-BLA reporter, FRET fluorescence, antagonist mode. actives 0.27% (n = 170,000). inhibition, % at 4.98 µM;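 active means inhibition above the plate cutoff, the mean inhibition of test wells on that plate plus 3 SD, cut at about 28% in these data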;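 further: cells challenged with S1P at its EC80 of 0.8 µM; blue over green emission ratio from cleaved BLA substrate after 4 h stimulation; 0% = S1P-stimulated wells and 100% = unstimulated DMSO-only wells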
# Target sequence (Q99500 whole entry, looked up): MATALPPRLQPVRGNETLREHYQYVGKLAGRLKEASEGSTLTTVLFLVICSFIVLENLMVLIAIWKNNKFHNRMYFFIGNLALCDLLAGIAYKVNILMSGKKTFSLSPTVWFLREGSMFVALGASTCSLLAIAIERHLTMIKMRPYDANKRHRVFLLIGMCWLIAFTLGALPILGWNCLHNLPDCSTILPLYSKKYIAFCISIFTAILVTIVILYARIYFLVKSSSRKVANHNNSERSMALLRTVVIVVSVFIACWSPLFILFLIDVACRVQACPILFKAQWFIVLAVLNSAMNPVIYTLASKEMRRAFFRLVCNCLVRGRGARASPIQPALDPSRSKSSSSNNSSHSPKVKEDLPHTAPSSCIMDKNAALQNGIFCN
# L major 1uM = blocks Leishmania major promastigote growth at 1 uM, repeat screen. shares compounds with Lmaj promast. AID 1258. actives 13% (n = 1,100). inhibition, % at 1 µM. L. major promastigote growth, resazurin fluorescence, 48 h;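 active means inhibition above about 50% in both repeat tests, limit read from the data; inconclusive means one repeat under the set limit, the other over it; inactive means both repeats under the set limit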
# An asterisk follows results filed as active; ? = inconclusive; · = no result shown. Only a selection was taken, and hits are over-represented in it overall.
SMILES,Mdm2 ligase inh,S1P4 antagonist,S1P4 ag,Lmaj promast,S1P3 antag,L major 1uM
COCCNC(=O)C(c1ccc(C)cc1)N(C(=O)C(=O)NC1CCCC1)c1ccc2c(c1)OCCO2 (configuration not stated),-19,-8,2,-2,1,·
CCOc1ccccc1N(C(=O)Cn1nnnc1-c1ccc(C)o1)C(CC)C(=O)NC(C)(C)C (configuration not stated),-4,-30,-1,4,-28,·
COc1ccc(N(CCC#N)C(=O)/C(C#N)=C/c2cccs2)cc1,-7,4,1,1,-10,·
CS(=O)(=O)N(CC(=O)NCCC1=CCCCC1)C1CCCCC1,-16,-8,-1,4,19,·
O=C(N=Nc1c(O)[nH]c2ccc([N+](=O)[O-])cc12)c1ccccc1Cl,-11,-3,0,·,-8,·
O=C(CC1NC(=O)NC1=O)Nc1ccc(Cl)cc1 (configuration not stated),-14,2,-4,-2,·,·
Cc1cc2n(n1)C(c1cn(-c3ccccc3)nc1C)Nc1c(C)cccc1-2 (configuration not stated),7,-13,1,29,·,·
COc1ccc(CNC(=O)C(c2ccncc2)N(C(=O)Cc2cccs2)c2ccccc2)cc1 (configuration not stated),7,3,2,8,-1,·
Cc1ccc([N+](=O)[O-])cc1-c1ccc(/C=N/NC(=O)c2cc3c(ccc4ccccc43)o2)o1,-22,-6,2,100*,·,15
c1ccc(-c2nc(-c3cccs3)[nH]c2-c2ccccc2)cc1,-6,-40,1,53*,·,8
Cc1cc(NC(=O)CCS(=O)(=O)c2nc(-c3ccccc3)cc(C(F)(F)F)n2)no1,17,·,·,·,-34,·
Cc1cc(Nc2ncc(Cl)cc2Cl)n(-c2ccccc2C)n1,-6,7,0,82*,-2,-11
Cc1nn(-c2ccccn2)c2c1C(=O)C(Br)CC2 (configuration not stated),-13,-15,1,100*,1,85*
Clc1ccccc1C(c1ccccc1)(c1ccccc1)n1ccnc1,-10,-6,-2,100*,-10,88*
O=C(CCc1nc(-c2ccccc2F)no1)NC1CCN(Cc2ccccc2)CC1,-22,-24,2,-1,-40,·
Cn1c(SC2=CS(=O)(=O)c3ccccc32)nc2ccccc21,-22,17,2,99*,-3,15
Cc1c(CN2CCC(CO)(CCOc3ccccc3)CC2)c(=O)n(-c2ccccc2)n1C,-3,13,-1,-4,-10,·
COc1ccc(-c2nn(-c3ccccc3C)cc2CNCCc2cnc[nH]2)cc1F,5,-17,0,96*,-8,-20
CCOC(=O)c1oc2cccc(OCC(O)CNC(C)C)c2c1C (configuration not stated),-30,-1,1,101*,-12,-11
Cn1c(-c2ccc(C=O)s2)nc2c3ccccc3c3ccccc3c21,-8,0,-4,68*,·,-17
COc1ccc(NC(=O)CNC(=O)c2cccs2)cc1Cl,-7,-34,3,1,2,·
NCC(=O)Nc1ccc(Cl)cc1C(=O)c1ccc[nH]1,-9,-7,0,·,-3,·
CCC(C)[C@H](NC(=O)NCCCn1ccnc1)C(=O)OC (some centres not stated),2,-22,2,52*,-10,-7
COc1ccccc1NC(=O)/C=C/c1ccc(OC)c(S(=O)(=O)N2CCOCC2)c1,1,-12,1,11,-8,·
O=C(NCCc1c[nH]c2ccccc12)/C(=C\c1cccnc1)NC(=O)c1ccco1,7,-22,1,61*,-9,-2
SMILES,Mdm2 ligase inh,S1P4 antagonist,S1P4 ag,Lmaj promast,S1P3 antag,L major 1uM
CCN=C1S/C(=C\c2ccc(N3CCOCC3)cc2C)C(=O)N1CC,-15,-8,1,69*,1,-17
CC(SC#N)C(=O)C12CC3CC(CC(C3)C1)C2 (configuration not stated),-7,8,-3,63*,-9,12
O=C(/C=C/c1ccccc1)N1CCC(Cc2ccccc2)CC1,15,-3,-2,-4,·,·
CNc1nn(-c2cccc(Cl)c2)nc1N,-14,-10,-1,29,-14,·
O=C(N/N=C\c1ccc(CN(Cc2ccc(Cl)cc2)S(=O)(=O)c2ccccc2)o1)C(=O)Nc1ccc(F)cc1,-14,-4,1,81*,·,43
OCC1(Cc2ccccc2)CCN(C2CCN(c3ccccc3F)CC2)CC1,-7,9,1,86*,12,?
O=C(NCc1ccc(N2CCCC2=O)cc1)c1cn(CCc2ccccc2)nn1,-6,-11,0,56*,·,19
O=C(O)COc1ccc(/C=C/c2nc3ccc([N+](=O)[O-])cc3s2)cc1,-12,-12,0,·,14,·
Cc1cccc(OCCNC(=O)c2cccc(Oc3ccc(C(F)(F)F)cc3[N+](=O)[O-])c2)c1,·,-11,1,1,-27,·
O=C(Nc1ccccc1)Nc1ccc(C(=O)N2CCOCC2)cc1,-29,-2,-1,-5,·,·
CCOc1ccc2[nH]c3c(N4CCc5ccccc5C4)ncnc3c2c1,-1,12,0,·,9,·
Cc1ccc(S(=O)(=O)NCCc2cccs2)cc1,-6,3,1,·,1,·
Oc1cccc2c(NC(=S)Nc3ccc(SC(F)F)cc3)cccc12,-35,-10,1,-3,-3,·
COC(=O)CNc1nc(-c2ccccc2F)nc2ccccc12,-11,-10,1,59*,17,56*
O=C(COc1ccccc1F)NC1CCN(Cc2ccccc2)CC1,-19,6,-4,91*,·,72*
COc1c(/C=N/NC(N)=S)c(C)nn1-c1ccccc1,7,-7,0,58*,-4,-6
CCn1cc[n+](C)c1P(c1ccccc1)c1ccccc1,-15,-5,0,98*,17,20
CC(=O)[C@H]1CC[C@H]2[C@@H]3C[C@H](C)C4=CC(=O)CC[C@]4(C)[C@H]3[C@@H](O)C[C@]12C,·,-10,0,6,5,·
CC(=O)Nc1cccc(C(=O)/C=C/c2cccs2)c1,-5,13,-1,93*,0,-8
S=C(Nc1ccccc1)Nc1ccc(Br)cc1,-20,-10,1,·,3,·

# Screens from PubChem.
